Test results from ChEMBL document CHEMBL1122747, “Potential antitumor agents. 42. Structure-activity relationships for acridine-substituted dimethyl phosphoramidate derivatives of 9-anilinoacridine” (J Med Chem, 1984).

Legend:
[1] = Lipophilicity (Rm) (liquid chromatography); format: physicochemical
How it was run: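 Rm is measured for drug cations at pH 2 by liquid-liquid chromatography on a cellulose support.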

[2] = Binding affinity towards poly[d(A-T)] (fluorometric method); format: ADME
How it was run: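 Log R for binding to poly[d(A-T)] measured fluorometrically, corrected for quenching.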

[3] = test system: L1210; experiment: In vitro test for 50% reduction of cell number (of control) after 70 hr incubation with cultures of murine L1210 leukemia cells; format: functional; details: Mus musculus, L1210, 70 h; read-out: ID50 (the source's name)
[4] = test system: P388; experiment: Dose of drug needed to provide a percentage increase in life span of tumor-bearing mice in vivo of […]% compared to untreated controls after inoculation of 10e6 P388 leukemia cells; h=ILS of >50% could not be obtained at any dose level; format: functional, organism-based; details: Mus musculus
[5] = test system: P388; experiment: Tumor cell selectivity (ILSmax values) was evaluated in vivo for the percentage increase in life span of treated animals over that of P388 tumor bearing untreated control animals; h=ILS of >50% could not be obtained at any dose level; format: functional, organism-based; details: Mus musculus
How it was run: (§1)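 F1 (DBA/2J × C57BlJ) mice, 19-21 g, either sex, inoculated with 10^6 P388 leukemia cells on day 0. Drug given ip in 0.1 mL 30% aqueous ethanol on days 1, 5 and 9, as a solution or, at highest doses, as a sonicated suspension. Doses stepped down from a toxic level at 0.67-fold intervals. Groups of six mice; ILS relative to 20-30 controls. OD is the highest nonacutely toxic daily dose.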

[6] = test system: P388; experiment: In vivo inhibition of P388 in mice for optimal (highest nonacutely toxic) dose (OD); format: functional, Mus musculus; how it was run: as §1
[7] = test system: P388; experiment: Tumor cell selectivity (ILSmax values) was evaluated in vivo for the percentage increase in life span of treated animals over that of P388 tumor bearing untreated control animals; h=ILS of >20% could not be obtained at any dose level; format: functional, organism-based; details: Mus musculus; how it was run: as §1

Rm [1]	Log K [2]	IC50 [3] [nM]	SMILES	D50 [4]	Activity [5]	OD [6] [mg/kg/day]	Activity [7]
-0.2	5.3	> 2200	CS(=O)(=O)Nc1ccc(Nc2c3ccccc3nc3cc(S(C)(=O)=O)ccc23)cc1	ILS not obtained	ILS not obtained	150	
0.15	5.62	3800	CS(=O)(=O)Nc1ccc(Nc2c3ccccc3nc3ccc(Cl)cc23)cc1	ILS not obtained	ILS not obtained	150	
-0.04	6	2500	COc1ccc2nc3ccccc3c(Nc3ccc(NS(C)(=O)=O)cc3)c2c1	ILS not obtained		150	ILS not obtained

SMILES	Rm [1]	Log K [2]	IC50 [3] [nM]	D50 [4]	Activity [5]	OD [6] [mg/kg/day]	Activity [7]
COP(=O)(Nc1ccc(Nc2c3ccccc3nc3ccc(Cl)cc23)cc1)OC	0.37	6.17	900	ILS not obtained	ILS not obtained	100	
